Laboratory results as given in ChEMBL document CHEMBL1142874, “Design and synthesis of anticonvulsants from a combined phthalimide-GABA-anilide and hydrazone pharmacophore” (Eur J Med Chem, 2007).
Calls of active or inactive are those of the source. The rule behind the calls is not given here.

Legend:
Mus musculus [1] = test: Anticonvulsant activity in Albino CF1 mouse upto 300 mg/kg, ip in maximal electroshock seizure test; format: functional, organism-based; design: dose 300 mg/kg
Summary of the method: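 Mice dosed i.p. (0.01 mL/g) at 30, 100 and 300 mg/kg. Electroshock challenge run 30 min and 4 h after dosing.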

Mus musculus [2] = test: Anticonvulsant activity against subcutaneous pentylenetetrazole-induced seizure in Albino CF1 mouse at 300 mg/kg, ip after 0.5 hrs; format: functional, organism-based; design: dose 300 mg/kg
Summary of the method: (§1)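 Test compounds given i.p. to mice at 0.01 mL/g, at 30, 100 or 300 mg/kg. The seizure challenge followed at 0.5 h and at 4 h after dosing. The value recorded is the lowest dose that protected half or more of the mice. Where no activity was seen, the maximum dose given was 300 mg/kg.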

Mus musculus [3] = test: Anticonvulsant activity against subcutaneous pentylenetetrazole-induced seizure in Albino CF1 mouse at 300 mg/kg, ip after 4 hrs; format: functional, organism-based; design: dose 300 mg/kg; summary of the method: as §1
Mus musculus [4] = test: Anticonvulsant activity against subcutaneous strychnine-induced seizure in Albino CF1 mouse at 100 mg/kg, ip after 0.5 hrs; format: functional, organism-based; design: dose 100 mg/kg; summary of the method: as §1
Mus musculus [5] = test: Anticonvulsant activity against intraperitoneal picrotoxin-induced seizure in Albino CF1 mouse at 300 mg/kg, ip after 0.5 hrs; format: functional, organism-based; design: dose 300 mg/kg
Summary of the method: (§2)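 Mice received the test compound by intraperitoneal injection at 30, 100 or 300 mg/kg. They were then challenged with intraperitoneal picrotoxin and scored for anticonvulsant protection 0.5 h or 4 h after dosing. The value recorded is the lowest dose that protected half or more of the mice. A dash means no activity up to 300 mg/kg.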

Mus musculus [6] = test: Anticonvulsant activity against intraperitoneal picrotoxin-induced seizure in Albino CF1 mouse at 300 mg/kg, ip after 4 hrs; format: functional, organism-based; design: dose 300 mg/kg; summary of the method: as §2
Mus musculus [7] = test: Neurotoxicity in Albino CF1 mouse at 300 mg/kg, ip after 0.5 hrs by Rotarod test; format: toxicity, organism-based; design: dose 300 mg/kg, route intraperitoneal; details: in vivo
Summary of the method: (§3)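 Rotarod test in mice pre-trained to stay on the rod for two consecutive 90 s trials. Compounds given i.p. at 30, 100 or 300 mg/kg, with testing at 0.5 h and 4 h. Deficit was scored as failure to keep balance on the rod for 1 min in each of three trials. The value recorded is the lowest dose affecting half or more of the mice.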

Mus musculus [8] = test: Neurotoxicity in Albino CF1 mouse at 300 mg/kg, ip after 4 hrs by Rotarod test; format: toxicity, organism-based; design: dose 300 mg/kg, route intraperitoneal; details: in vivo; summary of the method: as §3
Mus musculus [9] = test: Anticonvulsant activity against subcutaneous strychnine-induced seizure in Albino CF1 mouse at 300 mg/kg, ip after 4 hrs; format: functional, organism-based; design: dose 300 mg/kg; summary of the method: as §1
Mus musculus [10] = test: Anticonvulsant activity against subcutaneous pentylenetetrazole-induced seizure in Albino CF1 mouse at 30 mg/kg, ip after 4 hrs; format: functional, organism-based; design: dose 30 mg/kg; summary of the method: as §1
Mus musculus [11] = test: Anticonvulsant activity against subcutaneous strychnine-induced seizure in Albino CF1 mouse at 300 mg/kg, ip after 0.5 hrs; format: functional, organism-based; design: dose 300 mg/kg; summary of the method: as §1
Mus musculus [12] = test: Anticonvulsant activity against intraperitoneal picrotoxin-induced seizure in Albino CF1 mouse at 100 mg/kg, ip after 0.5 hrs; format: functional, organism-based; design: dose 100 mg/kg; summary of the method: as §2
Mus musculus [13] = test: Anticonvulsant activity against intraperitoneal picrotoxin-induced seizure in Albino CF1 mouse at 100 mg/kg, ip after 4 hrs; format: functional, organism-based; design: dose 100 mg/kg; summary of the method: as §2
Mus musculus [14] = test: Anticonvulsant activity against subcutaneous strychnine-induced seizure in Albino CF1 mouse at 100 mg/kg, ip after 4 hrs; format: functional, organism-based; design: dose 100 mg/kg; summary of the method: as §1
Mus musculus [15] = test: Neurotoxicity in Albino CF1 mouse at 100 mg/kg, ip after 0.5 hrs by Rotarod test; format: toxicity, organism-based; design: dose 100 mg/kg, route intraperitoneal; details: in vivo; summary of the method: as §3
Mus musculus [16] = test: Neurotoxicity in Albino CF1 mouse at 100 mg/kg, ip after 4 hrs by Rotarod test; format: toxicity, organism-based; design: dose 100 mg/kg, route intraperitoneal; details: in vivo; summary of the method: as §3

SMILES | Activity (Mus musculus [1]) | Activity (Mus musculus [2]) | Activity (Mus musculus [3]) | Activity (Mus musculus [4]) | Activity (Mus musculus [5]) | Activity (Mus musculus [6]) | Activity (Mus musculus [7]) | Activity (Mus musculus [8]) | Activity (Mus musculus [9]) | Activity (Mus musculus [10]) | Activity (Mus musculus [11]) | Activity (Mus musculus [12]) | Activity (Mus musculus [13]) | Activity (Mus musculus [14]) | Activity (Mus musculus [15]) | Activity (Mus musculus [16])
C/C(=N/NC(=O)CCCN1C(=O)c2ccccc2C1=O)c1ccc([N+](=O)[O-])cc1 | inactive | inactive | inactive | Active | Active | inactive | Active | Not Active | inactive |  |  |  |  |  |  | 
Cc1ccc(NC(=O)CCCN2C(=O)c3ccccc3C2=O)c(C)c1 | inactive | inactive |  |  | Active | inactive | Active | Active | inactive | Active | inactive |  |  |  |  | 
Cc1ccc(NC(=O)CCCN2C(=O)c3ccccc3C2=O)cc1 | inactive | inactive | inactive |  | Active | inactive | Not Active | Active | inactive |  | Active |  |  |  |  | 
C/C(=N/NC(=O)CCCN1C(=O)c2ccccc2C1=O)c1ccccc1 | inactive | inactive | inactive | Active |  |  | Not Active | Not Active |  |  |  | Active | Active | Active |  | 
O=C(CCCN1C(=O)c2ccccc2C1=O)N/N=C\c1ccc([N+](=O)[O-])cc1 | inactive | inactive | inactive |  | inactive | inactive | Not Active | Not Active | inactive |  | inactive |  |  |  |  | 
COc1cc(/C=N\NC(=O)CCCN2C(=O)c3ccccc3C2=O)ccc1O | inactive | inactive | inactive |  | Active | inactive | Not Active | Not Active | inactive |  | inactive |  |  |  |  | 
O=C(CCCN1C(=O)c2ccccc2C1=O)N/N=C\c1ccccc1 | inactive | inactive | inactive | Active |  |  | Not Active | Not Active |  |  |  | Active | Active | Active |  | 
O=C1NC(=O)C(c2ccccc2)(c2ccccc2)N1 [PHENYTOIN] | inactive | inactive | inactive |  | inactive | inactive |  |  | inactive |  | inactive |  |  |  | Active | Active
C/C(=N/NC(=O)CCCN1C(=O)c2ccccc2C1=O)c1ccccc1O | inactive | inactive | inactive | Active |  | Active | Not Active | Not Active |  |  |  | Active |  | Active |  | 
O=C(CCCN1C(=O)c2ccccc2C1=O)NN=C(c1ccccc1)c1ccccc1 | inactive | inactive | inactive |  | Active | inactive | Not Active | Not Active | inactive |  | inactive |  |  |  |  | 
O=C(CCCN1C(=O)c2ccccc2C1=O)N/N=C\c1ccccc1O | inactive | inactive | inactive |  | Active | inactive | Not Active | Not Active | inactive |  | inactive |  |  |  |  | 
O=C(CCCN1C(=O)c2ccccc2C1=O)N/N=C\c1cccc([N+](=O)[O-])c1 | inactive | Active | inactive |  | Active | inactive | Not Active | Not Active | inactive |  | inactive |  |  |  |  | 
O=C(CCCN1C(=O)c2ccccc2C1=O)Nc1ccccc1Br | inactive | inactive | inactive |  |  | Active | Not Active | Not Active | inactive |  | inactive | Active |  |  |  | 
C/C(=N/NC(=O)CCCN1C(=O)c2ccccc2C1=O)c1cccc(N)c1 | inactive | inactive | inactive |  | inactive | inactive | Not Active | Not Active | inactive |  | inactive |  |  |  |  | 
C/C(=N/NC(=O)CCCN1C(=O)c2ccccc2C1=O)c1ccc(O)cc1 | inactive | inactive | inactive | Active |  | inactive | Not Active | Not Active | inactive |  |  | Active |  |  |  | 
O=C(CCCN1C(=O)c2ccccc2C1=O)Nc1ccccc1C(F)(F)F | inactive | inactive | inactive |  | Active | inactive | Not Active | Active | inactive |  | Active |  |  |  |  | 
CCC1(C)CC(=O)NC1=O (stereo not given) [ETHOSUXIMIDE] | inactive | Active | inactive |  | inactive | inactive | Not Active | Not Active | inactive |  | inactive |  |  |  |  | 
CC/C(C)=N/NC(=O)CCCN1C(=O)c2ccccc2C1=O | inactive | inactive | inactive |  | Active | inactive | Not Active | Not Active | inactive |  | inactive |  |  |  |  | 
O=C(CCCN1C(=O)c2ccccc2C1=O)Nc1cccc(F)c1 | inactive | inactive | inactive |  | Active | Active | Active | Not Active | Active |  | Active |  |  |  |  | 
Cc1ccc(C)c(NC(=O)CCCN2C(=O)c3ccccc3C2=O)c1 | inactive | inactive | inactive |  | Active | inactive |  | Active | Active |  | Active |  |  |  | Active | 
